{"data": "Measured values of several laboratories", "target": "cAMP-dependent protein kinase catalytic subunit PRKX (PRKX, Homo sapiens, UniProt P51817)", "Residues used in one study (P51817 1-358)": "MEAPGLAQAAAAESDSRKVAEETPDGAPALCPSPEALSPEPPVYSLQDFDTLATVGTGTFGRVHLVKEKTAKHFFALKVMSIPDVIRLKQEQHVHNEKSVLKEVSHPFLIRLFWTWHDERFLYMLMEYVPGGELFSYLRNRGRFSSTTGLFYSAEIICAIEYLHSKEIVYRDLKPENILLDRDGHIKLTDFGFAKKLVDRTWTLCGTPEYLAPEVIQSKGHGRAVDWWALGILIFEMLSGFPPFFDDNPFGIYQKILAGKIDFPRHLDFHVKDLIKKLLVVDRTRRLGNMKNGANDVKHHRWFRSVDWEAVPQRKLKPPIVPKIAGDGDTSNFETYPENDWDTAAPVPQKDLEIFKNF"}
{"Structure (SMILES)": "O=C1Nc2ccc(Cl)cc2C1=Cc1cc(Cl)c(O)c(Cl)c1", "read-out": "cell-free assay", "concentration": "0.5 µM", "quantity": "remaining signal", "value": "92.1%"}
{"Structure (SMILES)": "C[C@@H](c1cccc(C#N)c1)n1cc(Cl)cc(C(N)=O)c1=N", "read-out": "cell-free assay", "method": "competition with immobilised ligand", "concentration": "1 µM", "quantity": "remaining binding", "value": "100%"}
{"Structure (SMILES)": "CNC(=O)c1cc(Oc2ccc(NC(=O)Nc3ccc(Cl)c(C(F)(F)F)c3)cc2)ccn1", "read-out": "enzyme activity", "action": "inhibitor", "concentration": "10 µM", "quantity": "inhibition", "value": "48%"}
{"Structure (SMILES)": "Cc1ccc(C(=O)NCc2ccsc2)cc1C#Cc1cn(C(C)C)c2ncnc(N)c12", "read-out": "enzyme activity", "action": "inhibitor", "concentration": "1 µM", "quantity": "activity vs control", "value": "110%"}
{"Structure (SMILES)": "CN1CC(Oc2cnc(C#N)cc2-c2ccn3nc(NC(=O)C4CC4)cc3c2)C1", "read-out": "enzyme activity", "action": "inhibitor", "concentration": "1 µM", "quantity": "inhibition", "value": "5%"}
{"Structure (SMILES)": "Cn1cnc(Br)c1C1=CN(c2ncnc3[nH]cnc23)CCS1", "read-out": "enzyme activity", "action": "inhibitor", "method": "radiometric", "concentration": "50 nM", "quantity": "inhibition", "value": "17.6%"}
{"Structure (SMILES)": "CN(C)c1nccc(-c2cnc3ncccn23)n1", "read-out": "binding", "concentration": "1 µM", "quantity": "remaining binding", "value": "94%"}
{"Structure (SMILES)": "CCN(CC)c1ccc(C2=NNC(=O)CC2C)cc1[N+](=O)[O-] (centres unmarked)", "read-out": "enzyme activity", "action": "inhibitor", "concentration": "10 µM", "quantity": "remaining activity", "value": "91%"}
{"Structure (SMILES)": "Cc1cc(NC(=O)c2cccc(S(F)(F)(F)(F)F)c2)cc(-n2ccn3nc(-c4cccnc4)cc23)c1", "read-out": "cell-free assay", "method": "competition with immobilised ligand", "concentration": "1 µM", "quantity": "remaining binding", "value": "100%"}
{"Structure (SMILES)": "CCCOc1ccc(OC)c(F)c1C(=O)c1ccc(C(=O)N[C@@H]2CNC[C@H]2NC(=O)c2ccc3[nH]ncc3c2)cc1", "read-out": "enzyme activity", "action": "inhibitor", "concentration": "0.5 µM", "quantity": "remaining activity", "value": "5%"}
{"Structure (SMILES)": "CCOc1cc(-c2nncn2C)ccc1Nc1ncc2cc(C)nc(NCC(C)(C)C)c2n1", "read-out": "enzyme activity", "action": "inhibitor", "method": "FRET", "concentration": "1 µM", "quantity": "inhibition", "value": "< 15%"}
{"Structure (SMILES)": "N#Cc1ccc(Nc2ccc3[nH]c(=O)[nH]c3c2)c(Cl)c1", "read-out": "cell-free assay", "method": "competition with immobilised ligand", "concentration": "1 µM", "quantity": "remaining binding", "value": "100%"}
{"Structure (SMILES)": "COc1cc2ncnc(Nc3ccc(Oc4ccccc4)cc3C)c2cc1OC", "read-out": "enzyme activity", "action": "inhibitor", "concentration": "1 µM", "quantity": "inhibition", "value": "6%"}
{"Structure (SMILES)": "Cc1ccc(Nc2nccc(N(C)c3ccc4c(C)n(C)nc4c3)n2)cc1S(N)(=O)=O", "read-out": "enzyme activity", "action": "inhibitor", "concentration": "0.3 µM", "quantity": "inhibition", "value": "61%"}
{"Structure (SMILES)": "Cc1sc(C(=O)NC2COC2)cc1-n1cc(NC(=O)Nc2c(F)cccc2Cl)cn1", "read-out": "enzyme activity", "action": "inhibitor", "concentration": "10 µM", "quantity": "remaining activity", "value": "87.5%"}
{"Structure (SMILES)": "CCN(CC)CCNC(=O)c1c(C)[nH]c(/C=C2\\C(=O)Nc3ccc(F)cc32)c1C", "read-out": "enzyme activity", "action": "inhibitor", "concentration": "0.3 µM", "quantity": "inhibition", "value": "1%"}
{"Structure (SMILES)": "CNCc1ccccc1-c1csc([C@@H](C)Nc2nc(C)nc3cc(OC)c(OC)cc23)c1", "read-out": "cell-free assay", "method": "competition with immobilised ligand", "concentration": "1 µM", "quantity": "remaining binding", "value": "67%"}
{"Structure (SMILES)": "O=C1NC(=O)c2cc(Nc3ccc(F)cc3)c(Nc3ccc(F)cc3)cc21", "read-out": "cell-free assay", "concentration": "0.5 µM", "quantity": "remaining signal", "value": "103%"}
{"Structure (SMILES)": "CO[C@@H](C)c1c(Nc2ccc([C@H](N(C)C(=O)C3CCS(=O)(=O)CC3)C(F)(F)F)cc2)cnc2cc(Cl)nn12", "read-out": "cell-free assay", "method": "competition with immobilised ligand", "concentration": "1 µM", "quantity": "remaining binding", "value": "88%"}
{"Structure (SMILES)": "CCCS(=O)(=O)Nc1ccc(F)c(C(=O)c2c[nH]c3ncc(-c4ccc(Cl)cc4)cc23)c1F", "read-out": "enzyme activity", "action": "inhibitor", "concentration": "1 µM", "quantity": "inhibition", "value": "< 10%"}
{"Structure (SMILES)": "CC1=C(C#N)C(c2ccc3c(c2)c(NC(=O)c2ccccc2C)nn3C)C(C#N)=C(C)N1", "read-out": "cell-free assay", "method": "competition with immobilised ligand", "concentration": "1 µM", "quantity": "remaining binding", "value": "76%"}
{"Structure (SMILES)": "COc1cc(Cl)c(C(=O)N[C@@H](CN[C@H]2CC[C@@H](N)CC2)Cc2ccc(C#N)cc2)cc1-c1ccc(CN[C@H](C)c2ccc(C)cc2)o1", "read-out": "enzyme activity", "action": "inhibitor", "concentration": "1 µM", "quantity": "remaining activity", "value": "97%"}
{"Structure (SMILES)": "CS(=O)(=O)N1CCCC(NC(=O)[C@H](CCC2CCCCC2)NC(=O)c2ccc(CNc3ncnc4c3nnn4-c3ccccc3)cc2)C1 (some centres unmarked)", "read-out": "cell-free assay", "method": "competition with immobilised ligand", "concentration": "0.1 µM", "quantity": "remaining binding", "value": "100%"}
{"Structure (SMILES)": "CC(C)(C)c1nc(-c2cccc(NS(=O)(=O)c3c(F)cccc3F)c2F)c(-c2ccnc(N)n2)s1", "read-out": "enzyme activity", "action": "inhibitor", "method": "radiometric", "concentration": "1 µM", "quantity": "remaining activity", "value": "77%"}
{"Structure (SMILES)": "CN(C(=O)c1ccccc1)c1cc(N(C)c2ccc3c(c2)CCc2ccc(C(=O)NCCN4CCOCC4)cc2C3=O)ccc1F", "read-out": "cell-free assay", "method": "competition with immobilised ligand", "concentration": "1 µM", "quantity": "remaining binding", "value": "93%"}
{"Structure (SMILES)": "CC/C(=N\\NC(=O)NCc1cccc(O)c1)c1ccc(O)c(C)c1O", "read-out": "enzyme activity", "action": "inhibitor", "concentration": "0.1 µM", "quantity": "inhibition", "value": "81.9%"}
